We go through two compounds from ChEMBL document CHEMBL3817745, “Structure-Activity Relationship for the 4(3H)-Quinazolinone Antibacterials” (J Med Chem, 2016).

Series [1] relates to Staphylococcus aureus. In words: […] activity against methicillin-susceptible Staphylococcus aureus ATCC 29213. The series is classed as functional. Conditions: read-out: MBC99.9.
In series [2] the test system is Staphylococcus aureus. Kind of series: […] activity against multidrug resistant Staphylococcus aureus ATCC 27660. Format: functional. Conditions: read-out: MBC99.9.
For another series, the system named is Plasma. Kind of series: Drug level in plasma of ICR mouse neutropenic thigh model of methicillin-resistant Staphylococcus aureus NRS70 infection at 10 mg/kg, sc tid administered every 8 hrs starting from 1 hr post infection and measured 7 hrs post last dose by UPLC analysis. The series is classed as ADME, organism-based. The note with it: in vivo, BLD = below limit of detection. A digest of the protocol:
(§1)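 Neutropenic thigh model (cyclophosphamide 200 mg/kg ip, NRS70 im), sc doses at 1, 9 and 17 h; at 24 h cardiac blood and uninfected thigh taken (n = 8 per group); thigh homogenate supernatant and plasma acetonitrile-quenched with internal standard, analysed by UPLC with MRM detection.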

The test system of series [3] is Staphylococcus aureus. Kind of series: […] activity against methicillin-resistant Staphylococcus aureus NRS70. The series is classed as functional. The note with it: read-out: MBC99.9.
Series [4] can be described thus: Drug level in uninfected thighs of ICR mouse neutropenic thigh model of methicillin-resistant Staphylococcus aureus NRS70 infection at 10 mg/kg, sc tid administered every 8 hrs starting from 1 hr post infection and measured 7 hrs post last dose by UPLC analysis. The series is classed as ADME, organism-based. Conditions: in vivo, BLD = below limit of detection. A digest of the protocol: as §1

The subject of the next series is Enterococcus faecium. Kind of series: Antibacterial activity against Enterococcus faecium NCTC 7171 incubated for 16 to 20 hrs by microdilution method. Format: functional. A digest of the protocol:
(§2)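 CLSI broth microdilution. 2-fold serial dilutions were made in cation-adjusted Mueller–Hinton broth, with 5% lysed horse blood added for Streptococcus strains, in triplicate. Inoculum 5×10^5 CFU/mL. Plates incubated 36 °C for 16–20 h. MIC taken as the lowest concentration visibly inhibiting growth.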

Series [5] concerns Staphylococcus haemolyticus. In words: Antibacterial activity against Staphylococcus haemolyticus ATCC 29970 incubated for 16 to 20 hrs by microdilution method. Format: functional. For orientation: In broth dilution the organism is exposed to a series of concentrations in liquid medium.
Series [6] concerns Staphylococcus aureus. In words: Antibacterial activity against mecA-positive multidrug resistant Staphylococcus aureus NRS120 incubated for 16 to 20 hrs by microdilution method. The series is classed as functional.
Series [7] concerns Staphylococcus epidermidis. In words: Antibacterial activity against Staphylococcus epidermidis ATCC 35547 incubated for 16 to 20 hrs by microdilution method. The series is classed as functional. A digest of the protocol: as §2
The test system of series [8] is Staphylococcus aureus. Kind of series: Antibacterial activity against methicillin-resistant Staphylococcus aureus NRS70 in ICR mouse neutropenic thigh infection model assessed as reduction in bacterial load at 10 mg/kg, sc tid administered every 8 hrs starting from 1 hr post infection and measured 7 hrs post last dose. Format: functional, organism-based. A digest of the protocol: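 Female ICR mice (n = 8 per group) made neutropenic with ip cyclophosphamide 200 mg/kg at 4 days and 1 day pre-infection; 100 μL NRS70 (~1×10^6 CFU/mL in brain–heart infusion) injected im into right thigh; sc doses at 1, 9, 17 h; thighs harvested at 24 h, homogenized, plated in triplicate on LB agar; log10 CFU/g.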

Series [9] has as its system Staphylococcus aureus. Kind of series: Antibacterial activity against mecA-positive multidrug resistant Staphylococcus aureus NRS119 incubated for 16 to 20 hrs by microdilution method. The series is classed as functional.
A further series concerns Klebsiella pneumoniae. In words: Antibacterial activity against Klebsiella pneumoniae ATCC 700603 incubated for 16 to 20 hrs by microdilution method. Format: functional. A digest of the protocol:
as §2

In series [10] the test system is Staphylococcus aureus. Kind of series: Antibacterial activity against mecA-positive methicillin/oxacillin/tetracycline-resistant Staphylococcus aureus ATCC 27660 incubated for 16 to 20 hrs by microdilution method. Format: functional.
Series [11] is described as follows: Hemolytic activity against human RBC at 64 ug/ml relative to control. Conditions: erythrocyte. The series is classed as ADME, cell-based, Erythrocyte. A digest of the protocol:
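Hemolysis was measured at a fixed 64 μg/mL on a 10% red-cell suspension from heparinized human blood. Triton-X served as the positive control, and results are given as percent hemolysis.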

The subject of series [12] is Enterococcus faecalis. In words: Antibacterial activity against methicillin-susceptible Enterococcus faecalis ATCC 29212 incubated for 16 to 20 hrs by microdilution method. Format: functional. A digest of the protocol:
as §2

In series [13] the test system is Staphylococcus aureus. In words: Antibacterial activity against mecA-positive multidrug resistant Staphylococcus aureus COL NRS100 incubated for 16 to 20 hrs by microdilution method. Format: functional.
The next series relates to Acinetobacter baumannii. In words: Antibacterial activity against Acinetobacter baumannii ATCC 17961 incubated for 16 to 20 hrs by microdilution method. The series is classed as functional. A digest of the protocol: as §2
The next series concerns HepG2. Kind of series: Cytotoxicity against human HepG2 cells incubated for 16 hrs by XTT assay. Format: cell-based. The note with it: HepG2, 16 h. A digest of the protocol:
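HepG2 cells were tested with an XTT viability read-out, in triplicate. IC50 was obtained by nonlinear regression.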
(Tetrazolium assays rely on reduction of a dye to a coloured formazan, in cell work by metabolically active cells.)

Series [14] deals with Staphylococcus aureus. In words: Antibacterial activity against methicillin-resistant Staphylococcus aureus NRS70 incubated for 16 to 20 hrs by microdilution method. Format: functional.
The test system of a further series is Streptococcus pyogenes. Kind of series: Antibacterial activity against Streptococcus pyogenes ATCC 49399 incubated for 16 to 20 hrs by microdilution method. Format: functional. A digest of the protocol: as §2
A further series has as its system Mus musculus. Kind of series: AUC (0 to last) in ICR mouse peritonitis model infected with methicillin resistant Staphylococcus aureus ATCC 27660 at 10 mg/kg, iv administered as single dose measured up to 8 hrs by UPLC analysis. Format: ADME, organism-based. On the set-up: dose 10 mg/kg, time 0 - last, route intravenous. Conditions: in vivo, 8 h. A digest of the protocol:
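Fast PK: female ICR mice (n = 2 per time point) given single tail-vein iv injection at 5, 10 or 20 mg/kg in 25% DMSO/65% propylene glycol/10% water (2.5, 5 or 10 mg/mL); terminal cardiac blood at 5 min, 40 min, 2, 4, 8 h; plasma analysed by UPLC with internal standard calibration.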

The subject of series [15] is Enterococcus faecalis. Kind of series: Antibacterial activity against vancomycin-resistant Enterococcus faecalis 99 clinical isolate incubated for 16 to 20 hrs by microdilution method. The series is classed as functional.
The test system of series [16] is Staphylococcus aureus. In words: Antibacterial activity against methicillin resistant Staphylococcus aureus ATCC 27660 infected in ICR mouse model of peritonitis assessed as mouse survival at 5 mg/kg, iv administered at 30 mins and 4.5 hrs post infection measured for 48 hrs relative to control. The series is classed as functional.
Series [17] concerns Staphylococcus aureus. In words: Bactericidal activity against methicillin-susceptible Staphylococcus aureus ATCC 29213 assessed as bacterial count at >=1 ug/ml (reference value: 1x10^6 CFU/ml). The series is classed as functional.
A further series relates to Klebsiella aerogenes. In words: Antibacterial activity against Enterobacter aerogenes ATCC 35029 incubated for 16 to 20 hrs by microdilution method. Format: functional. A digest of the protocol: as §2
For the next series, the system named is Bacillus licheniformis. In words: Antibacterial activity against Bacillus licheniformis ATCC 12759 incubated for 16 to 20 hrs by microdilution method. Format: functional. A digest of the protocol: as §2
In series [18] the test system is Staphylococcus aureus. Kind of series: Antibacterial activity against methicillin-susceptible Staphylococcus aureus ATCC 29213 incubated for 16 to 20 hrs by microdilution method. The series is classed as functional.
The subject of series [19] is Staphylococcus aureus. In words: Antibacterial activity against vancomycin/methicillin-resistant Staphylococcus aureus VRS1 clinical isolate incubated for 16 to 20 hrs by microdilution method. The series is classed as functional.
The subject of a further series is Escherichia coli. Kind of series: Antibacterial activity against Escherichia coli ATCC 25922 incubated for 16 to 20 hrs by microdilution method. The series is classed as functional. A digest of the protocol: as §2
Another series relates to Streptococcus oralis. In words: Antibacterial activity against Streptococcus oralis ATCC 9811 incubated for 16 to 20 hrs by microdilution method. The series is classed as functional. A digest of the protocol:
as §2

A further series deals with Pseudomonas aeruginosa. Kind of series: Antibacterial activity against Pseudomonas aeruginosa […] incubated for 16 to 20 hrs by microdilution method. The series is classed as functional. A digest of the protocol:
as §2

The test system of the next series is Bacillus cereus. In words: Antibacterial activity against Bacillus cereus ATCC 13061 incubated for 16 to 20 hrs by microdilution method. Format: functional. A digest of the protocol:
as §2

Series [20] can be described thus: Protein binding in human plasma at 20 uM after 2 hrs by UPLC based equilibrium dialysis method. The series is classed as ADME, cell-free. A digest of the protocol:
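Human plasma was tested by rapid equilibrium dialysis at a final compound concentration of 20 μM. Dialysis ran 2 h at 37 °C on an orbital shaker. Samples were quenched in acetonitrile with internal standard and quantified by UPLC with MRM detection. Triplicate, each measured in duplicate.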
(In general: In equilibrium dialysis free small molecules cross a membrane that holds back macromolecules.)

Values after ≈ are worked out from the molar mass of the structure shown. Active and inactive are the calls of the source. The rule behind the calls is not given here.

As usually defined, the MIC is the lowest concentration found to suppress growth. Read a high MIC as weaker potency. On to `CC(=O)NC[C@H]1CN(c2ccc(N3CCOCC3)c(F)c2)C(=O)O1` [LINEZOLID], for which the MBC was 16 mg/L (≈ 47.4 µM) in the series on Staphylococcus aureus [1], 16 mg/L (≈ 47.4 µM) with Staphylococcus aureus [2] and 8 mg/L (≈ 23.7 µM) with Staphylococcus aureus [3]. In addition, in the series with Plasma, the Cp entry was “BLD”. In addition, the Drug uptake result in [4] is listed as “BLD”. In addition, the MIC stood at 2 mg/L (≈ 5.93 µM) against Enterococcus faecium; 2 mg/L (≈ 5.93 µM) in series [5]; 32 mg/L (≈ 94.9 µM) with Staphylococcus aureus [6]; 1 mg/L (≈ 2.96 µM) in [7]; 32 mg/L (≈ 94.9 µM) against Staphylococcus aureus [9]. In addition, the result with Staphylococcus aureus [8] was Active.

For orientation: IC50 means the concentration that gives 50% inhibition. Turning to `C#Cc1ccc(/C=C/c2nc3ccccc3c(=O)n2-c2cccc(C(=O)O)c2)cc1`, the MIC is at least 16 mg/L with Klebsiella pneumoniae; 0.06 mg/L (≈ 0.153 µM) in the series with Staphylococcus aureus [10]; above 128 mg/L in the series on Enterococcus faecalis [12]; 0.25 mg/L (≈ 0.637 µM) in the series with Staphylococcus aureus [13]; at least 16 mg/L with Acinetobacter baumannii; 0.03 mg/L (≈ 0.0764 µM) against Staphylococcus aureus [14]. Moreover, the MIC in the series with Enterococcus faecium was above 128 mg/L; against Streptococcus pyogenes, 128 mg/L (≈ 326 µM); with Enterococcus faecalis [15], 128 mg/L (≈ 326 µM); in the series with Staphylococcus aureus [6], 0.5 mg/L (≈ 1.27 µM); in series [7], 0.008 mg/L (≈ 0.0204 µM); against Klebsiella aerogenes, at least 16 mg/L. In addition, the MIC in the series on Bacillus licheniformis is 128 mg/L (≈ 326 µM); against Staphylococcus aureus [18], 0.03 mg/L (≈ 0.0764 µM); against Staphylococcus aureus [19] it was 0.5 mg/L (≈ 1.27 µM); in the series on Escherichia coli, at least 16 mg/L; against Staphylococcus aureus [9], 0.06 mg/L (≈ 0.153 µM); in the series with Streptococcus oralis, 128 mg/L (≈ 326 µM). For the same compound, the MIC in the series on Pseudomonas aeruginosa is at least 16 mg/L; against Bacillus cereus, 128 mg/L (≈ 326 µM). In addition, the MBC with Staphylococcus aureus [1] was 0.125 mg/L (≈ 0.319 µM); in the series with Staphylococcus aureus [2], 1 mg/L (≈ 2.55 µM); in the series on Staphylococcus aureus [3], 0.5 mg/L (≈ 1.27 µM). Besides, the Activity in series [11] is on record as below 1%; in the series with Staphylococcus aureus [17] it was “<=500 CFU/ml”. The compound further yielded a half-maximal inhibitory concentration (IC50) in the series with HepG2 of 82 mg/L (≈ 209 µM). The compound further yielded an AUClast in the series on Mus musculus of 1540 µg·min/mL. In the series on Staphylococcus aureus [16], the Efficacy was above 50%. In addition, the PPB in series [20] turned out to be 99.6%.
